Compound activity from PubChem BioAssay.
MPTP inh – mitochondrial permeability transition pore inhibitors, primary screen, biochemical, isolated mouse mitochondria, absorbance. inhibition, % at 10 µM. AID 602449, 2012. 360,000 compounds, 1.4% hits. Ca2+ swelling absorbance, 30 min;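 active = inhibition of 50% or more, scaled per plate between neutral and stimulator controls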;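 also: 0% = DMSO wells given calcium and 100% = 1 mM EGTA wells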
iPSC survival up – enhancers of single-cell hiPSC survival, primary screen, ATPlite luminescence; 100% = ROCK inhibitor wells, 0% = DMSO; survival enhancement, % at 20 µM; 360,000 compounds, 0.044% hits; in the data active = survival enhancement above about 18%;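 also: cells exposed to compounds for 16 hours before the ATP read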
UBC13 inh – UBC13 polyubiquitin chain formation inhibitors, primary screen, biochemical, TR-FRET, uHTS | inhibition, % at 20 µM | 330,000 compounds, 0.47% hits | AID 485273, 2010; in the data active = inhibition above about 45%, passing the limit was not always enough
beta cell repl – inducers of MIN6 beta-cell proliferation, primary screen, ATP luminescence, uHTS; MIN6 cells proliferation, ATPlite luminescence, 48 h; cells starved in 0.2% serum; 100% = growth in 10% serum; proliferation, % at 10 µM; 330,000 compounds, 0.29% hits; AID 2380, 2010;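 active = compounds whose signal lies at least 3.5 SD above the mean of all wells on their plate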;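 also: 0% = DMSO-treated cells in low-serum medium and 100% = 10% serum control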
Granule exo inh – LAMP-1 surface exposure blockers, TALL-104 cells – cell-based, flow cytometry, MLPCN library, primary screen; TALL-104 LAMP-1 surface exposure; cells stimulated with thapsigargin and PMA; inhibition, % at 10 µM; 360,000 compounds, 0.66% hits; AID 651702, 2012;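 active = inhibition above about 55%, limit read from the data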
Apaf1 inhib – inhibitors of human Apaf-1 apoptosome, primary screen, biochemical, DEVD-Rh110 fluorescence, uHTS. Apoptotic protease-activating factor 1 (Homo sapiens), O14727. reconstituted apoptosome caspase-3 activity. inhibition, % at 20 µM. 330,000 compounds, 0.71% hits; active = inhibition of at least 40% at 20 µM;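 also: plate controls were DMSO wells for no effect and DEVD-CHO caspase inhibitor wells for full effect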
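Material: cell-free apoptosome with Apaf-1, procaspase-3 and caspase-9; Buffer or medium: Hepes pH 7.5 with detergent and BSA; Reagent: cytochrome c trigger plus (Z-DEVD)2-Rh110 caspase-3 substrate; Times: compound with Apaf-1, dATP, procaspase-3 30 min, then 50 min reaction, room temperature; Technique: Rh110 fluorescence intensity.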
Rh123 counter – fluorescence retest of MPTP screen hits in isolated mitochondria, single concentration; shares compounds with MPTP inh; membrane potential, Rhodamine 123 fluorescence; inhibition, % at 10 µM; 5,000 compounds, 78% hits; AID 624504, 2012; in the data active = inhibition above about 22%;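 also: 0% = DMSO vehicle and 100% = positive control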
MPTP swell DR – mitochondrial permeability transition pore inhibitors, dose response, biochemical, absorbance, uHTS hits | AID 651561, 2012 | shares compounds with MPTP inh | IC50, µM | isolated mitochondria swelling | 780 compounds, 58% hits; in the data active = IC50 below about 20 µM
MPTP counter DR – fluorescent counter-screen in isolated mitochondria, dose response, counter-screen for MPTP inhibitor project, biochemical, fluorescence, uHTS hits | shares compounds with MPTP inh | isolated mitochondria counterscreen, fluorescence read-out | IC50, µM | 780 compounds, 49% hits | AID 651564, 2012; in the data active = IC50 below about 80 µM
* = called active by the depositor; ? = inconclusive; . = not tested or not shown. Only some compounds are listed: those with a hit (about 3% of all), similar ones and a draw of the others.

SMILES | MPTP inh | iPSC survival up | UBC13 inh | beta cell repl | Granule exo inh | Apaf1 inhib | Rh123 counter | others
COc1ccc(C(=O)NC2CCN(CC(=O)NCc3ccccc3F)CC2)cc1 | 0 | 0 | 6 | 5 | 4 | 1 | .
CCc1ccc(-c2cc(C)no2)cc1S(=O)(=O)NC(C)Cc1ccco1 (stereo not drawn) | 1 | 0 | 6 | -1 | 2 | 15 | .
Cc1ccc2c(c1)nnn2C1CCN(S(=O)(=O)c2ccc(C(=O)N3CC(C)CC(C)C3)cc2)CC1 (stereo not drawn) | 56* | 6 | -11 | -5 | -3 | 27 | 40*
CC(C)C(C(=O)NCc1ccccc1)N1CCN(c2ccccc2F)CC1 (stereo not drawn) | -2 | . | . | . | 3 | . | .
CC1CCCN(c2ccc(C(=O)Nc3ccc4c(c3)OCO4)cc2[N+](=O)[O-])C1 (stereo not drawn) | 58* | 4 | -25 | -6 | 0 | 12 | 43*
Cc1ccc(C2C(C#N)=C(N)SC(N)=C2C#N)c(C)c1 | 53* | 4 | ? | -1 | 3 | 12 | 64*
CC1(C(=O)NCc2ccco2)Cc2c(-c3ccccc3)ccnc2O1 (stereo not drawn) | 1 | -2 | . | . | 4 | . | .
O=C(Nc1ccc([N+](=O)[O-])cc1)C(c1ccccc1)c1ccccc1 | 82* | 0 | . | . | 2 | . | 108*
CCN(CC)S(=O)(=O)c1cccc(NC(=O)Nc2cccc(C(F)(F)F)c2)c1 | 87* | -3 | 7 | -6 | 7 | 5 | 69*
CCN(C(=O)COC(=O)CCNS(=O)(=O)c1ccccc1F)c1c(N)n(Cc2ccccc2)c(=O)[nH]c1=O | 0 | 1 | 10 | -1 | 24 | -8 | .
Cc1csc2ncnc(NC3CCN(Cc4ccccc4)CC3)c12 | 92* | 0 | 5 | -6 | 18 | -22 | 87*
CN(C)CCCN(C(=O)c1ccc(S(=O)(=O)N2CCc3ccccc3C2)cc1)c1nc2c(F)cc(F)cc2s1 | 91* | 0 | 24 | -7 | 51 | 35 | -9
CCCC(=O)NC(NC(=S)Nc1ccc(N=Nc2ccccc2)cc1)C(Cl)(Cl)Cl (stereo not drawn) | 103* | -1 | -15 | -5 | 5 | 8 | 62*
O=C(Cc1cccc(NC(=O)C2CCCN(C(=O)C3CC3)C2)c1)Nc1cccc(C(=O)N2CCOCC2)c1 (stereo not drawn) | 1 | 2 | . | . | 8 | . | .
COc1cc2c(cc1O)CC[n+]1cc3c(OC)c(OC)ccc3cc1-2 | -1 | -6 | -99 | 0 | -1 | -6 | .
CCCCOc1ncnc2c1[nH]c1ccc(F)cc12 | 95* | -2 | -2 | -4 | 7 | 3 | 84*
CSc1ccccc1OCc1cc(C(=O)N2CCc3[nH]cnc3C2c2ccccn2)no1 (stereo not drawn) | -1 | 0 | 2 | 2 | -2 | 16 | .
CCOC(=O)c1[nH]c2ccccc2c1N=CN(C)C | -1 | 3 | -2 | 4 | 4 | 4 | .
C[C@@H]1CN([C@@H](C)CO)C(=O)c2cc(Br)cnc2O[C@H]1CN(C)S(=O)(=O)c1cccs1 | 0 | 2 | . | . | -7 | . | .
O=C(CN1C(=O)C(c2ccc(F)cc2)=NC12CCCC2)Nc1ccc(F)cc1 | 60* | 0 | 6 | -5 | 4 | 3 | 53*
O=C(COc1ccc([N+](=O)[O-])cc1)NNC(=O)Nc1ccc([N+](=O)[O-])cc1 | 67* | 0 | 4 | -5 | -1 | 8 | 96*
